pIC50: −log10 of the molar value. Where a name gives a salt, the structure may show the parent alone. Active and inactive are the calls of the source. No cut-off for these calls is given here.
Tests used:
MDA-MB-231 = experiment: Cytotoxicity against human MDA-MB-231 cells assessed as reduction in cell viability incubated for 72 hrs by MTT assay; format: functional, cell-based; details: MDA-MB-231, 72 h
How it was run: (§1)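 Cancer lines (MDA-MB-231, HT-1080, PC-3) were grown in DMEM with 10% FBS and penicillin/streptomycin at 37 °C in 5% CO₂. About 5000 cells/well adhered overnight, then serial compound dilutions were added for 72 h, with matching DMSO dilutions (0.5–0.0008% v/v) as controls. MTT (1 mg/ml final, serum-free phenol-red-free DMEM) ran 4 h, was solubilised in 2-propanol, and OD read at 550 nm (ref 690). IC50 is the concentration halving OD versus untreated, mean of three independent experiments.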

HT-1080 [1] = experiment: Cytotoxicity against human HT-1080 cells assessed as reduction in cell viability incubated for 72 hrs by MTT assay; format: functional, cell-based; details: HT-1080, 72 h; how it was run: as §1
PC-3 = experiment: Cytotoxicity against human PC-3 cells assessed as reduction in cell viability incubated for 72 hrs by MTT assay; format: functional, cell-based; details: PC-3, 72 h; how it was run: as §1
AG1523 = experiment: Cytotoxicity against human AG01523 cells assessed as reduction in cell viability incubated for 72 hrs by MTT assay; format: cell-based; details: AG1523, 72 h
[2] = target: RAC-alpha serine/threonine-protein kinase (Homo sapiens) (UniProt P31749); experiment: Inhibition of AKT phosphorylation at Ser473 residue in human HT-1080 cells at 20 uM after 15 mins by Western blotting analysis
Sequence of RAC-alpha serine/threonine-protein kinase (Homo sapiens) (P31749 whole entry): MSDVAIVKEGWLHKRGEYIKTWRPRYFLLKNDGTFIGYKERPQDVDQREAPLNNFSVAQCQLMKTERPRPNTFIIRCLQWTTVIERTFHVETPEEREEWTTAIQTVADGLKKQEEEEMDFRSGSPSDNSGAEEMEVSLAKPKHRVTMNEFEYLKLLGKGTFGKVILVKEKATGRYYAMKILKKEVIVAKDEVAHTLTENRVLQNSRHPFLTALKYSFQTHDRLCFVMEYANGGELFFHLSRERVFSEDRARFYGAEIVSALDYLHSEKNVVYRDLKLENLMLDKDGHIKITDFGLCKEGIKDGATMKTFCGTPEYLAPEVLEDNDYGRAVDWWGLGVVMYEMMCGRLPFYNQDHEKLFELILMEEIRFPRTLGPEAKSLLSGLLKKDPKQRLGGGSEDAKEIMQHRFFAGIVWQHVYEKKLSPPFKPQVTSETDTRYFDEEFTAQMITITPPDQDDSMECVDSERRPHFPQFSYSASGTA

HT-1080 [3] = experiment: Induction of cell cycle arrest in human HT1080 cells assessed as accumulation at G0/G1 phase at 2 uM incubated for 24 hrs by RNase/PI staining based flow cytometric analysis (reference value: 32.86 %); format: functional
HT-1080 [4] = experiment: Induction of cell cycle arrest in human HT1080 cells assessed as accumulation at S phase at 2 uM incubated for 24 hrs by RNase/PI staining based flow cytometric analysis (reference value: 19.59 %); format: functional
HT-1080 [5] = experiment: Induction of cell cycle arrest in human HT1080 cells assessed as accumulation at G2/M phase at 2 uM incubated for 24 hrs by RNase/PI staining based flow cytometric analysis (reference value: 47.55 %); format: functional
HT-1080 [6] = experiment: Induction of cell cycle arrest in human HT1080 cells assessed as accumulation at sub-diploid phase at 2 uM incubated for 24 hrs by RNase/PI staining based flow cytometric analysis (reference value: 5.36 %); format: functional
HT-1080 [7] = experiment: Inhibition of ERK phosphorylation in human HT-1080 cells at 20 uM after 15 mins by Western blotting analysis
HT-1080 [8] = experiment: Induction of apoptosis in human HT-1080 cells assessed as increase in PARP cleavage at 2 uM after 24 hrs by Western blotting analysis

SMILES	pIC50 (MDA-MB-231)	pIC50 (HT-1080 [1])	pIC50 (PC-3)	further results
COc1ccc(Cn2nc(-c3ccccc3)c3cc(C(=N)Nc4ccccc4)nc(N4CCOCC4)c32)cc1	4.67	5.21	4.79	
COc1cccc2c1C(=O)c1c(O)c3c(c(O)c1C2=O)C[C@@](O)(C(=O)CO)C[C@@H]3O[C@H]1C[C@H](N)[C@H](O)[C@H](C)O1 [DOXORUBICIN HYDROCHLORIDE]	6.72	8.10	6.42	pIC50 (AG1523): 6.40
COc1ccc(Cn2ncc3cc(C(=N)Nc4ccc(N5CCN(C)CC5)cc4)ncc32)cc1	5.24	5.28	5.21	
CN1CCN(c2ccc(NC(=N)c3cc4c(-c5ccccc5)n[nH]c4cn3)cc2)CC1	4.80	4.94	4.77	
N=C(Nc1cccc(C(F)(F)F)c1)c1cc2c(-c3ccccc3)n[nH]c2c(NC2CCCCC2)n1	4.61	4.67	4.60	
COc1ccc(Cn2ncc3cc(C(=N)Nc4cccc(C(F)(F)F)c4)ncc32)cc1	4.53	4.60	4.56	
N=C(Nc1cccc(C(F)(F)F)c1)c1cc2c(-c3ccccc3)n[nH]c2cn1	4.65	4.61	4.70	
CN1CCN(c2ccc(NC(=N)c3cc4c(-c5ccccc5)n[nH]c4c(N4CCOCC4)n3)cc2)CC1	5.41	5.25	5.08	
COc1ccc(Cn2cc3cc(C(=N)Nc4ccc(N5CCN(C)CC5)cc4)ncc3n2)cc1	5.10	5.49	5.00	
CN1CCN(c2ccc(NC(=N)c3cc4c(-c5ccccc5)nn(C)c4cn3)cc2)CC1	5.31	5.85	5.23	pIC50 (AG1523): 4.98
COc1ccc(Cn2nc(-c3ccccc3)c3cc(C(=N)Nc4cccc(C(F)(F)F)c4)ncc32)cc1	< 4.30	4.33	< 4.30	
Cn1nc(-c2ccccc2)c2cc(C(=N)Nc3ccccc3)ncc21	4.95	4.76	4.76	
COc1ccc(Cn2nc(-c3ccccc3)c3cc(C(=N)Nc4ccccc4)nc(NC4CCCCC4)c32)cc1	5.47	5.47	5.96	pIC50 (AG1523): 4.57; inhibition ([2]; time 15.0 min): inactive
COc1ccc(Cn2nc(-c3ccccc3)c3cc(C(=N)Nc4ccc(N5CCN(C)CC5)cc4)nc(N4CCOCC4)c32)cc1	5.95	6.15	5.34	pIC50 (AG1523): 5.66; Percentage of cells in G0/G1 phase (HT-1080 [3]): 34.31%; Activity (HT-1080 [4]): 34.21%; Activity (HT-1080 [5]): 31.48%; Percent of cells in sub-diploid (sub-G1) phase (HT-1080 [6]): 21.09%; inhibition (HT-1080 [7]): Active; inhibition ([2]; time 15.0 mins): 100%; Activity (HT-1080 [8]): Active
Cn1ncc2cc(C(=N)Nc3cccc(C(F)(F)F)c3)ncc21	< 4.30	4.47	< 4.30	
COc1ccc(Cn2nc(-c3ccccc3)c3cc(C(=N)Nc4cccc(C(F)(F)F)c4)nc(Nc4cc(OC)c(OC)c(OC)c4)c32)cc1	< 4.30			
COc1ccc(Cn2cc3cc(C(=N)Nc4ccccc4)ncc3n2)cc1	5.82	5.95	5.69	pIC50 (AG1523): 4.49; Percentage of cells in G0/G1 phase (HT-1080 [3]): 56.57%; Activity (HT-1080 [4]): 7.35%; Activity (HT-1080 [5]): 36.07%; Percent of cells in sub-diploid (sub-G1) phase (HT-1080 [6]): 24.06%; inhibition (HT-1080 [7]): inactive; Activity (HT-1080 [8]): Active
N=C(Nc1ccccc1)c1cc2c(-c3ccccc3)n[nH]c2cn1	4.96	4.66	4.64	
N=C(Nc1cccc(C(F)(F)F)c1)c1cc2cn[nH]c2cn1	< 4.30	4.44	< 4.30	
COc1ccc(Cn2cc3cc(C(=N)Nc4cccc(C(F)(F)F)c4)ncc3n2)cc1	4.81	4.89	4.89	

SMILES	pIC50 (MDA-MB-231)	pIC50 (HT-1080 [1])	pIC50 (PC-3)	further results
CN1CCN(c2ccc(NC(=N)c3cc4cnn(C)c4cn3)cc2)CC1	4.52	4.62	4.49	
Cn1cc2cc(C(=N)Nc3cccc(C(F)(F)F)c3)ncc2n1	< 4.30			
Cn1ncc2cc(C(=N)Nc3ccccc3)ncc21	< 4.30			
N=C(Nc1cccc(C(F)(F)F)c1)c1cc2c(-c3ccccc3)n[nH]c2c(N2CCOCC2)n1	4.88	5.17	4.76	
COc1ccc(Cn2nc(-c3ccccc3)c3cc(C(=N)Nc4ccccc4)nc(Nc4cc(OC)c(OC)c(OC)c4)c32)cc1	4.38	4.95	< 4.30	
COc1ccc(Cn2ncc3cc(C(=N)Nc4ccccc4)ncc32)cc1	4.46	4.59	4.44	
COc1cc(Nc2nc(C(=N)Nc3cccc(C(F)(F)F)c3)cc3c(-c4ccccc4)n[nH]c23)cc(OC)c1OC	5.12	5.17	4.86	
COc1cc(Nc2nc(C(=N)Nc3ccc(N4CCN(C)CC4)cc3)cc3c(-c4ccccc4)n[nH]c23)cc(OC)c1OC	5.34	5.47	5.37	
COc1cc(Nc2nc(C(=N)Nc3ccccc3)cc3c(-c4ccccc4)n[nH]c23)cc(OC)c1OC	5.35	5.41	5.24	
COc1ccc(Cn2nc(-c3ccccc3)c3cc(C(=N)Nc4cccc(C(F)(F)F)c4)nc(NC4CCCCC4)c32)cc1	< 4.30			
COc1ccc(Cn2nc(-c3ccccc3)c3cc(C(=N)Nc4ccc(N5CCN(C)CC5)cc4)nc(NC4CCCCC4)c32)cc1	5.89	6.19	5.45	pIC50 (AG1523): 5.48; Percentage of cells in G0/G1 phase (HT-1080 [3]): 38.53%; Activity (HT-1080 [4]): 12.9%; Activity (HT-1080 [5]): 48.57%; Percent of cells in sub-diploid (sub-G1) phase (HT-1080 [6]): 14.34%; inhibition (HT-1080 [7]): Active; Activity (HT-1080 [8]): Active
N=C(Nc1ccccc1)c1cc2cn[nH]c2cn1	< 4.30			
Cn1nc(-c2ccccc2)c2cc(C(=N)Nc3cccc(C(F)(F)F)c3)ncc21	4.67	4.75	4.68	
CN1CCN(c2ccc(NC(=N)c3cc4cn[nH]c4cn3)cc2)CC1	4.32	4.50	4.34	
CN1CCN(c2ccc(NC(=N)c3cc4cn(C)nc4cn3)cc2)CC1	4.69	4.68	4.61	
N=C(Nc1ccccc1)c1cc2c(-c3ccccc3)n[nH]c2c(N2CCOCC2)n1	5.17	5.32	5.17	
COc1ccc(Cn2nc(-c3ccccc3)c3cc(C(=N)Nc4cccc(C(F)(F)F)c4)nc(N4CCOCC4)c32)cc1	< 4.30			
COc1ccc(Cn2nc(-c3ccccc3)c3cc(C(=N)Nc4ccccc4)ncc32)cc1	5.27	5.33	5.20	
Cn1cc2cc(C(=N)Nc3ccccc3)ncc2n1	< 4.30			

— ChEMBL document CHEMBL4819061, “New bioactive 5-arylcarboximidamidopyrazolo[3,4-c]pyridines: Synthesis, cytotoxic activity, mechanistic investigation and structure-activity relationships” (Eur J Med Chem, 2021)
